Assay results published in paper PMC12398596 (Nature Communications, 2025).
Values belong to the molecule of their own block, whether it stands above or below them.

What was measured:
BV2 cells [1] = experiment: Colocalization of P2CSKn-pretreated sFITC-Aβ42 with LysoTracker Red in BV2 cells; format: cell-based, mouse; settings: chloroquine 10 μM, 1 h pretreatment
BV2 cells [2] = experiment: Degradation of FITC-Aβ42 forms in BV2 cells; format: cell-based, mouse; settings: for degradation of intracellular FITC-Aβ42: 0.5 μM FITC-Aβ42 forms, 180 min then washed
Msr1 mRNA in BV2 cells = experiment: Msr1 mRNA in BV2 cells, rt-qPCR; format: cell-based, mouse; settings: for expression of Msr1 mRNA, TLR agonists (in words): LPS 1.0 μg/mL, Pam2CSK4 1.0 μM, zymosan A 50 μg/mL, flagellin 200 nM
Marco mRNA in BV2 cells = experiment: Marco mRNA in BV2 cells, rt-qPCR; format: cell-based, mouse; settings: for expression of Marco mRNA, TLR agonists (in words): LPS 1.0 μg/mL, Pam2CSK4 1.0 μM, flagellin 200 nM
sAβ42 [3] = experiment: Dynamic light scattering, sAβ42 with compounds; format: physicochemical; settings: PBS; for shift of sAβ42 particle size to single range around 100 nm: sAβ42 + compound
fAβ42 [4] = target: T1, fAβ42 (Homo sapiens, UniProt P05067); experiment: PICUP-Western blot of fAβ42, antibody 4G8; format: biochemical; settings: fAβ42 20 μM, 37 °C, P2CSKn result at 0.5 eq. (10 μM)
fFITC-Aβ42 = experiment: LSCM re-assembly of fFITC-Aβ42 plaques; format: biochemical; settings: fFITC-Aβ42 5.0 μM, compound 25 μM, PBS
Mrc1 mRNA in BV2 cells = experiment: Mrc1 mRNA in BV2 cells, rt-qPCR; format: cell-based, mouse; settings: for expression of Mrc1 mRNA, TLR agonists (in words): LPS 1.0 μg/mL, Pam3CSK4 1.0 μM, Pam2CSK4 1.0 μM, zymosan A 50 μg/mL
sAβ42 [5] = experiment: Tyndall effect of sAβ42 with compounds; format: physicochemical; settings: PBS; for Tyndall effect of sAβ42 on addition of compound: imaged immediately after mixing; for Tyndall effect of compound itself (self-aggregation): compound alone
BV2 cells [6] = experiment: Phagocytosis of sFITC-Aβ42 in BV2 cells, flow cytometry; format: cell-based, mouse; settings: sFITC-Aβ42 0.5 μM, 2 eq., 180 min, mean ± SD, n = 3
BV2 cells [7] = experiment: Phagocytosis of fFITC-Aβ42 in BV2 cells, flow cytometry; format: cell-based, mouse; settings: fFITC-Aβ42 0.5 μM, 8 eq., 180 min, mean ± SD, n = 3
MARCO = MARCO protein in BV2 cells, Western blot; format: cell-based, mouse; settings: P2CSKn or Pam2CSK4 1.0 μM, 12 h
MSR1 = MSR1 protein in BV2 cells, Western blot; format: cell-based, mouse; settings: P2CSKn or Pam2CSK4 1.0 μM, 12 h
NLRP3 = NLRP3 protein in BV2 cells, Western blot; format: cell-based, mouse; settings: 1.0 μM, 12 h
BV2 cells [8] = experiment: Treat & wash phagocytosis of fFITC-Aβ42 in BV2 cells; format: cell-based, mouse
BV2 cells [9] = experiment: Normal vs treat & wash phagocytosis of sFITC-Aβ42 in BV2 cells; format: cell-based, mouse; settings: mean ± SD, n = 3
Aβ plaque [10] = experiment: Local cortex injection, Aβ plaque by Thioflavin S, APP/PS1 mice; format: in vivo, APP/PS1 transgenic mice; settings: 13-month-old APP/PS1, cortex, 100 μM 300 nL, 5 d, mean ± SD
Method in brief: (§1)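 13-month APP/PS1 mice (C57BL/6 background) under sodium pentobarbital (50 mg/kg) received a unilateral stereotaxic cortical injection (AP +1.0, ML ±1.0, DV −1.0) of compound or reference (100 μM, 300 nL saline, with Hoechst 33342) at 50 nL/min. Perfusion-fixed (PBS, 4% PFA) at 2 or 5 days and sections immunostained. Ratio = signal at injection zone (>80% max dye) over adjacent zone (>200 μm away, <10% dye); 50 μm around needle track excluded.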

Aβ plaque [11] = experiment: Local cortex injection, Aβ by antibody OC, APP/PS1 mice; format: in vivo, APP/PS1 transgenic mice; settings: 13-month-old APP/PS1, cortex, 100 μM 300 nL, 5 d, mean ± SD
Method in brief: as §1

Iba1 = experiment: Local cortex injection, Iba1, APP/PS1 mice; format: in vivo, APP/PS1 transgenic mice; settings: 13-month-old APP/PS1, cortex, 100 μM 300 nL, 5 d, mean ± SD
Method in brief: as §1

Aβ plaque [12] = experiment: Local hippocampus injection, Aβ plaque by Thioflavin S, APP/PS1 mice; format: in vivo, APP/PS1 transgenic mice; settings: 9-month-old APP/PS1, hippocampus, 100 μM 300 nL, 5 d, mean ± SD
Method in brief: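 APP/PS1 mice (9 or 16 months) under pentobarbital (50 mg/kg) received stereotaxic injections of test compound (100 μM, 300 nL saline, with Alexa Fluor 594) into right dorsal hippocampus (AP −2.2, ML +1.5, DV −1.9 mm) and reference into left. Meloxicam 5.0 mg/kg s.c. given pre-surgery and every 12 h for 3 days. Perfusion-fixed at 5 or 10 days, DAPI-counterstained. INJ/ADJ ratios compared between hemispheres.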

BV2 cells [13] = experiment: Phagocytosis of fluorescent microsphere in BV2 cells, flow cytometry; format: cell-based, mouse; settings: fAβ42 0.5 μM
fAβ42 [14] = target: T1, fAβ42; experiment: Dynamic light scattering, fAβ42 with P2CSKn, time-dependent; format: physicochemical
BV2 cells [15] = experiment: RNA-seq of BV2 cells; format: cell-based, mouse
caspase-3 = experiment: Cleaved caspase-3 in BV2 cells, Western blot; format: cell-based, mouse; settings: sAβ42, fAβ42 0.5 μM; hPAβ42 1.0 μM P2CSKn + 0.5 μM sAβ42; 12 h
TLR2, BV2 cells = experiment: Phagocytosis of FITC-Aβ42 forms in TLR2-WT; format: cell-based, mouse; settings: 0.5 μM, 30 min; for uptake in TLR2-knockdown BV2 cells: TLR2-siRNA; for uptake in BV2-NC cells: null-siRNA control
fAβ42 [16] = target: T1, fAβ42; experiment: ThT fluorescence kinetics of preformed fAβ42; format: biochemical; settings: sAβ42 10 μM, 37 °C
primary microglia = experiment: Phagocytosis of sFITC-Aβ42 in primary microglia, flow cytometry; format: cell-based, mouse
TLR2 = experiment: Cellular colocalization of FITC-Aβ42/RhoB-P2CSKn/TLR2, LSCM; format: cell-based, mouse; settings: RhoB-P2CSKn 1.0 μM, sFITC-Aβ42 0.5 μM, 1 h
[17] = 1.0 μM, 12 h, in the absence or presence of Aβ42 species
[18] = equimolar P2CSKn + fAβ42 (20 μM), whole sample, initial
[19] = fAβ42 only 20 μM, whole sample, 18.5 h
[20] = fAβ42 only 20 μM, whole sample, initial
[21] = fAβ42 only, supernatant, 18.5 h

Molecule: CCN(CC)CCCC(C)Nc1ccnc2cc(Cl)ccc12 (stereo not shown) [chloroquine]
- lysosome amount and level of phagocytosis of hybrid aggregates (BV2 cells [1]): significantly reduced
- degradation of intracellular FITC-Aβ42, effect of inhibitor (BV2 cells [2]; chloroquine pretreatment 10 μM, 1 h): almost completely abolished

Molecule: Flagellin
- expression of Msr1 mRNA, TLR agonists (in words) (Msr1 mRNA in BV2 cells): failed to upregulate
- expression of Marco mRNA, TLR agonists (in words) (Marco mRNA in BV2 cells): failed to upregulate

- shift of sAβ42 particle size to single range around 100 nm (sAβ42 [3]): did not occur
- oligomer alteration in fAβ42 (fAβ42 [4]): not observed
Molecule: KLVFFn
- co-location with / reshaping of FITC-Aβ42 plaque (fFITC-Aβ42): did not occur

- Tyndall effect of sAβ42 on addition of compound (sAβ42 [5]): much less activity than P2CSKn
- shift of sAβ42 particle size to single range around 100 nm (sAβ42 [3]): did not occur
- oligomer alteration in fAβ42 (fAβ42 [4]): not observed
- protein level of NLRP3 (in words) (NLRP3): increased
Molecule: Pam2CSK4
- expression of Mrc1 mRNA, TLR agonists (in words) (Mrc1 mRNA in BV2 cells): significantly attenuated
- mRNA of Msr1 (in words) (Msr1 mRNA in BV2 cells; [17]): upregulated
- expression of Msr1 mRNA, TLR agonists (in words) (Msr1 mRNA in BV2 cells): substantially upregulated
- mRNA of Marco (in words) (Marco mRNA in BV2 cells; [17]): upregulated
- expression of Marco mRNA, TLR agonists (in words) (Marco mRNA in BV2 cells): upregulated
- co-location with / reshaping of FITC-Aβ42 plaque (fFITC-Aβ42): did not occur
- MFI180 (BV2 cells [6]): 18911 ± 310
- MFI180 (BV2 cells [7]): 24286 ± 520
- count180 (cells internalized FITC-Aβ42) (BV2 cells [7]): 89.2 ± 0.3%
- protein level of MARCO (in words) (MARCO): significant increase
- protein level of MSR1 (in words) (MSR1): significant increase
- phagocytosis of fFITC-Aβ42, treat & wash (BV2 cells [8]; 1.0 μM 6 h, washed, fFITC-Aβ42 0.5 μM 12 h, mean ± SD, n = 3): 43.8 ± 4.1%
- increase in phagocytosis of fFITC-Aβ42, treat & wash (BV2 cells [8]; versus untreated fFITC-Aβ42): about 26%
- phagocytosis of sFITC-Aβ42, treat & wash group (BV2 cells [9]; compound 1.0 μM 6 h, washed, sFITC-Aβ42 0.5 μM 12 h): 24.0 ± 2.3%
- phagocytosis of sFITC-Aβ42, normal group (BV2 cells [9]; sFITC-Aβ42 0.5 μM pretreated with compound 1.0 μM 30 min, 12 h): 49.3 ± 4.1%
- INJ/ADJ TS (Aβ plaque [10]): 0.85 ± 0.11
- INJ/ADJ OC (Aβ plaque [11]): 1.05 ± 0.28
- INJ/ADJ Iba1 (Iba1): 5.79 ± 1.71

- Tyndall effect of sAβ42 on addition of compound (sAβ42 [5]): didn’t facilitate that of sAβ42
- Tyndall effect of compound itself (self-aggregation) (sAβ42 [5]): significant Tyndall effect
Molecule: Pam2KTK4-ahx-KLVFF-nal [P2KTKn]

Molecule: Pam3CSK4
- expression of Mrc1 mRNA, TLR agonists (in words) (Mrc1 mRNA in BV2 cells): significantly attenuated

- Tyndall effect of sAβ42 on addition of compound (sAβ42 [5]): didn’t facilitate that of sAβ42
- Tyndall effect of compound itself (self-aggregation) (sAβ42 [5]): significant Tyndall effect
Molecule: Pam3CSK4-ahx-KLVFF-nal [P3CSKn]

Molecule: Pam-KCKSKVFLKFK-ahx-nal [RP]
- INJ/ADJ TS (Aβ plaque [12]): 1.12 ± 1.04

Molecule: Zymosan A
- expression of Mrc1 mRNA, TLR agonists (in words) (Mrc1 mRNA in BV2 cells): significantly attenuated
- expression of Msr1 mRNA, TLR agonists (in words) (Msr1 mRNA in BV2 cells): substantially upregulated

Molecule: fAβ42: pre-formed fibrillar Aβ42
- expression of Mrc1 mRNA (in words) (Mrc1 mRNA in BV2 cells; fAβ42 0.5 μM, after 30 min): significantly suppressed
- expression of Msr1 mRNA (in words) (Msr1 mRNA in BV2 cells; fAβ42 0.5 μM, after 30 min): significantly suppressed
- expression of Marco mRNA (in words) (Marco mRNA in BV2 cells; fAβ42 0.5 μM, after 60 min): significantly suppressed
- uptake of fluorescent microsphere (in words) (BV2 cells [13]): time-dependently decreased
- hydrodynamic diameter, bimodal range (fAβ42 [14]; equimolar P2CSKn + fAβ42 (20 μM), whole sample, 0.5 h): 40–900 nm
- hydrodynamic diameter, population 2 (fAβ42 [14]; [18]): ~700 nm
- hydrodynamic diameter, population 3 (fAβ42 [14]; [18]): ~9000 nm
- hydrodynamic diameter, population 1 (fAβ42 [14]; [19]): around 16 nm
- hydrodynamic diameter, population 2 (fAβ42 [14]; [19]): ~136 nm
- hydrodynamic diameter, population 3 (dominant) (fAβ42 [14]; [19]): ~6000 nm
- hydrodynamic diameter, population 1 (fAβ42 [14]; [20]): about 40 nm
- hydrodynamic diameter, population 2 (fAβ42 [14]; [20]): ~700 nm
- hydrodynamic diameter, population 3 (fAβ42 [14]; [20]): ~6000 nm
- hydrodynamic diameter, species 1 (fAβ42 [14]; [21]): around 107 nm
- hydrodynamic diameter, species 2 (fAβ42 [14]; [21]): ~717 nm
- hydrodynamic diameter, monomodal range (fAβ42 [14]; fAβ42 only, supernatant, until 4.5 h): 40–85 nm
- phagosome-related genes, RNA-seq (BV2 cells [15]; fAβ42 0.5 μM, BV2, 12 h): significantly donwregulated
- –log2(FC) of Msr1, Marco and Mrc1 (BV2 cells [15]; fAβ42 0.5 μM, BV2, 12 h): > 1
- Tlr2, Tlr4 or Tlr5 expression (BV2 cells [15]; fAβ42 treatment, RNA-seq): not significantly affected
- apoptosis of BV2 cells, cleaved caspase-3 (caspase-3): significant apoptosis

Molecule: fFITC-Aβ42: pre-formed fibrillar FITC-Aβ42
- degradation of intracellular FITC-Aβ42 (BV2 cells [2]): efficiently degraded
- uptake in TLR2-knockdown BV2 cells (TLR2, BV2 cells): 12.8%
- uptake in BV2-NC cells (TLR2, BV2 cells): ~ 39.2%

- lag time of β-sheet formation (fAβ42 [16]): 6.5 h
Molecule: sAβ42: soluble Aβ42
- hydrodynamic diameter, peak 1 (sAβ42 [3]; sAβ42 alone): around 3 nm
- hydrodynamic diameter, peak 2 (sAβ42 [3]; sAβ42 alone): ~12 nm
- apoptosis of BV2 cells, cleaved caspase-3 (caspase-3): significant apoptosis

Molecule: sFITC-Aβ42: soluble FITC-labeled Aβ42
- cell population with engulfed sFITC-Aβ42 (primary microglia; sFITC-Aβ42 0.5 μM alone, within about 360 min): ~ 40%
- intracellular accumulation of FITC-Aβ42 (primary microglia; sFITC-Aβ42 0.5 μM ± P2CSKn 1.0 μM): extremely low
- degradation of intracellular FITC-Aβ42 (BV2 cells [2]): efficiently degraded
- uptake in TLR2-knockdown BV2 cells (TLR2, BV2 cells): 12.6%
- uptake in BV2-NC cells (TLR2, BV2 cells): ~ 27.3%
- co-localization of TLR2 with RhoB-P2CSKn and FITC-Aβ42 (TLR2): rarely observed
